CHRM1 antagonist – human CHRM1 antagonism | P11229 | inhibition, % at 3 µM | 360,000 tested, 1.3% active | CHO-K1 hM1, Fluo-8 calcium fluorescence, ACh EC80 antagonist;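 active = percent inhibition above its own plate's cutoff, namely the mean of that plate's compound wells plus 3 SD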;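 note: peak over basal fluorescence ratio during 140 s after agonist addition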
Target sequence (P11229 whole entry, looked up): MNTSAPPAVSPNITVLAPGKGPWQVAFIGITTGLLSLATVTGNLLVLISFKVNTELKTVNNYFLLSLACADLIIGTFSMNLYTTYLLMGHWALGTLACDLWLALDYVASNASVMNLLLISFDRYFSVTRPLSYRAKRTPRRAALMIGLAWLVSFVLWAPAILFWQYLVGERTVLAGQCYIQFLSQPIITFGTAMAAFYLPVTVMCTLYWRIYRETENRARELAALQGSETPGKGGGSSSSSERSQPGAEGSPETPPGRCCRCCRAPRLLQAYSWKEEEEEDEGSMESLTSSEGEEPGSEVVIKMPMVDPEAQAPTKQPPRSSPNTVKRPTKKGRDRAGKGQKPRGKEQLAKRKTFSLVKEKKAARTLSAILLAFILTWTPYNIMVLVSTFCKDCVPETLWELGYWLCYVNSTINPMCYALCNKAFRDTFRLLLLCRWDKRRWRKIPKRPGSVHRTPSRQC
M5 ag – CHRM5 agonism in calcium assay; activation, % at 3 µM; CHO-K1 hM5 cells, Fluo-8 calcium fluorescence; 0% DMSO wells, 100% maximal acetylcholine response; 360,000 tested, 0.19% active; AID 624037; P08912;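 active = activation above the run's mean over test compounds plus 3 SD, cut at about 23% in these data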;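 note: signal is peak over basal fluorescence ratio across the kinetic read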
M5 antag – CHRM5 antagonism in calcium assay. AID 624040. 360,000 tested, 0.59% active. P08912. inhibition, % at 3 µM. CHO-hM5 cells, Fluo-8 calcium fluorescence, ACh EC80;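 active = inhibition above a per-plate cutoff, the mean of that plate's test compounds plus 3 SD, cut at about 27% in these data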
M5 PAM – positive allosteric modulators of human muscarinic M5 receptor; CHO-K1 hM5, Fluo-8 calcium, ACh EC20 PAM; 0% = ACh EC20, 100% = ACh EC100; 360,000 tested, 0.3% active; activation, % at 3 µM; P08912;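 active = activation above the run cutoff, the mean activation of all test compounds plus 3 SD, cut at about 18% in these data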
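Assay system: CHO-K1 hM5 cells / Incubation: Fluo-8 loading 80 min at 37 °C plus 30 min room temperature / Technique: Fluo-8 calcium dye fluorescence, kinetic read / Repeats: single replicate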
CHRM1 agonist – activates human CHRM1 receptor; activation, % at 3 µM; CHO-K1 hM1, Fluo-8 calcium fluorescence, agonist mode; 0% DMSO, 100% acetylcholine EC100; P11229; 360,000 tested, 0.33% active;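 active = activation above the run's mean compound activation plus 3 SD, cut at about 16% in these data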;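 note: peak over basal fluorescence ratio within a 140 s kinetic read after compound addition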
CHRM1 PAM – potentiates human M1 receptor response to acetylcholine. 360,000 tested, 0.088% active. activation, % at 3 µM. P11229. CHO-K1 hM1, Fluo-8 calcium fluorescence, ACh EC20; 0% = ACh EC20, 100% = maximal ACh; in the data active = activation above about 19%, passing the limit was not always enough
Each line names hits and unclear results; the compound was inactive in the other large screens. Compounds with a hit are over-represented: about 2% of the library has one in this group of screens.

COCCNc1nc(NCc2ccccc2F)c2sccc2n1	none
CCCn1c(C(=O)OC)cc2c1ccn2-c1ccc(F)cc1	M5 PAM 19
O=C(NCCCN1CCOCC1)c1cc(S(=O)(=O)N2CCCCC2)ccc1Cl	none
Cc1ccc(C)c(N2CCN(C(=O)C3CCN(c4nnc(N5CCCC5=O)s4)CC3)CC2)c1	none
COCCN(C(=O)CCC(=O)Nc1cc(C)on1)C(C(=O)NC1CCCC1)c1ccccc1F (stereo not given)	M5 PAM 28
COCCNC(=O)C1(C)CCN(C(=O)c2cccc(C)c2C)C1 (stereo not given)	none
Cc1cc(Nc2ccccc2)nc(NCc2ccccc2)n1	M5 antag 30
Cn1cnc(CCNC(=O)C[C@H]2CC[C@@H]3[C@H](COC[C@H](O)CN3C(=O)C3CCCC3)O2)c1	none (no result: CHRM1 antagonist, CHRM1 agonist, CHRM1 PAM)
COc1cc2c(cc1OC)CN(CCC(C)c1ccc(Cl)cc1)CC2 (stereo not given)	CHRM1 antagonist 43
Cc1ccc(C(=O)NNC(=S)NC(=O)c2ccco2)cc1	CHRM1 agonist 30
COC(=O)[C@]12CCCCC=C1N(Cc1ccco1)C(=O)[C@H](CC(=O)NCc1cccc3ccccc13)C2	none (no result: CHRM1 antagonist, CHRM1 agonist, CHRM1 PAM)
O=C(NCc1ccc(F)cc1)C(=O)NCC1OCCN1S(=O)(=O)c1cc(F)ccc1F (stereo not given)	none
CC(=O)Nc1ccc(Sc2ncccc2C(=O)Nc2ccc(F)cc2)cn1	CHRM1 antagonist 52, M5 ag 50, CHRM1 agonist 69
Cc1ccc(-c2nc(CSCC(=O)NCCN3CCN(Cc4ccccc4)CC3)c(C)o2)cc1	CHRM1 antagonist 26.0
CC(C(=O)NCC1(c2ccccc2)CCCC1)N1CCCC1 (stereo not given)	CHRM1 antagonist 97
CC(NC(=O)C1CCN(CCOc2ccc(Cl)cc2)CC1)c1cccc2ccccc12 (stereo not given)	none
CCNC(=O)C1(C)CCCN1C(=O)c1cc(C)on1 (stereo not given)	none
COc1cc(CNC(=O)c2cc(-c3ccc(F)cc3C)n[nH]2)cc(OC)c1	none
FC(F)(F)c1cc(-c2ccccc2)nc(N2CCCCCC2)n1	none
O=Nc1c(O)n(Cc2ccc(Cl)c(Cl)c2)c2ccccc12	CHRM1 agonist 19, CHRM1 PAM 25
OC(c1ccc(OCc2ccccc2)cc1)c1nnc(-c2ccccc2)o1 (stereo not given)	none
O=[N+]([O-])c1ccc(N=Nc2c(Cl)cc(O)cc2Cl)cc1	CHRM1 antagonist 31.9, M5 antag 29.6
CC(CC(=O)Nc1ccc2c(c1)c(=O)n(C)n2-c1ccccc1F)c1ccccc1 (stereo not given)	none
C(C#CCCCCCCCCC[n+]1ccccc1)#CCCCCCCCCC[n+]1ccccc1	CHRM1 antagonist 98, M5 antag 99
CCN(CCCNC(=O)C1CCN(S(=O)(=O)c2cnc[nH]2)CC1)c1cccc(C)c1	M5 PAM 41.9
Cc1ccc(OC(=O)CCS(=O)(=O)c2ccc(C)cc2)cc1	CHRM1 PAM 25
Cc1cccn2c(CNCC3OCCc4ccccc43)c(C(=O)N3CCCCC3)nc12 (stereo not given)	none
COc1cc(/C=C/C(=O)OCC(=O)Nc2ccc([N+](=O)[O-])cc2)ccc1O	M5 ag 38, CHRM1 agonist 25
COc1ccc(Nc2ncnc3ccccc23)c(OC)c1	none
Cc1ccc(CNC(=O)COc2cccc3c2OC(C)(C)C3)cc1	none
CC(=O)NCC(=O)N(c1ccccc1)C1(C(=O)NC2CCCCC2)CCCCC1	M5 PAM 20
C[C@H](CO)N1C[C@H](C)[C@H](CN(C)C(=O)Nc2ccc(N3CCN(C)CC3)cc2)OCc2cnnn2CCCC1=O	none
O=C(NCc1cccs1)c1ccc2sc(COCCO)nc2c1	none
O=C(CN1CCC(O)CC1)N1c2ccccc2C=Cc2ccccc21	CHRM1 antagonist 47
CC1(c2ccc(OC(F)F)cc2)NC(=O)N(CC(=O)Nc2ccccc2)C1=O (stereo not given)	CHRM1 antagonist 26, M5 ag 44, CHRM1 agonist 46
COc1cc(OC)cc(C(=O)Nc2nc(CC(=O)NCc3ccc(F)cc3)cs2)c1	none
O=C(COc1ccccc1Cl)NNC(=O)c1ccc2nc[nH]c2c1	none
COc1ccc(NC(=O)Nc2ccc(F)c(Cl)c2)cc1	M5 antag 35
CCCCN1C(=O)C(CC(=O)NC2CC2)CC(C(=O)N(C(C)C)C(C)C)=C1C (stereo not given)	none
COc1cc(C(=O)NC(=S)Nc2ccc3c(c2)OCO3)cc(OC)c1OC	none
CCc1ccc(S(=O)(=O)NCc2ccc(C(=O)NCCN(Cc3ccccc3)C(C)C)cc2)cc1	CHRM1 antagonist 68, M5 antag 29
COC(=O)N1CCCCC1c1cc(C(=O)Nc2ccccc2Cl)no1 (stereo not given)	CHRM1 PAM 28
CCCn1c(SCC(=O)Nc2ccccc2Cl)nc(O)cc1=O	none
CCOC(=O)C1=C[C@@H](C(C)C)N(S(=O)(=O)c2ccc([N+](=O)[O-])cc2)[C@H]1c1ccccc1	CHRM1 antagonist 58
CS(=O)(=O)N(CC(=O)Nc1c(F)cccc1F)c1ccc(C23CC4CC(CC(C4)C2)C3)cc1	CHRM1 agonist 21
Cc1ccc(SCCNS(C)(=O)=O)cc1	M5 PAM 22
COc1cc(OC)c(OC)cc1CNC(=O)c1cccc(S(=O)(=O)N2CCc3ccccc3C2)c1	CHRM1 antagonist 36
CC1Sc2ccc(S(=O)(=O)N3CCC(C(=O)Nc4ccc(Cl)cc4)CC3)cc2NC1=O (stereo not given)	CHRM1 antagonist 44.8, M5 antag 33.1
O=C(c1coc2ccccc2c1=O)N1CCN(c2cccc(C(F)(F)F)c2)CC1	CHRM1 antagonist 54
Cc1ccc(C2=NNC(C(O)C(O)C(O)CO)S2)cc1 (stereo not given)	M5 PAM 30
CC(O)(c1cccc(F)c1)c1nc(-c2cccc3cccnc23)cs1 (stereo not given)	none
COc1ccc(CCNC(=O)COC(=O)C2=NNC(=O)CC2)cc1	none
Cc1ccn2c(=O)c(NC(=O)c3cccs3)c(C)nc2c1	CHRM1 PAM 29
C[C@H](CO)N1C[C@H](C)[C@H](CN(C)C(=O)C2CC2)OCc2cnnn2CCCC1=O	none
S=C(NCc1ccco1)Nc1cc(Cl)c(Cl)cc1Cl	M5 antag 33

Bioassay records as filed in PubChem.
